Shown is part of a subset that was picked to be rich in hits.
HCT116 bCat-KO: primary screen for growth suppressors in beta-catenin knockout HCT116 cells (colon tumor, human); viability, % at 10 µM; 1.5% of 140,000 active; HCT116 beta-catenin knockout viability, CellTiter-Glo, 60 h; hits give low values;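 active = viability at or under a set limit, the compound median less 4 SD, cut at about 6% in these data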;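 note: 0% = Hyamine 1622 control at 20 µM and 100% = untreated cell control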
H69AR growth 86K: proliferation blockers of H69AR lung cancer cells, primary screen, cell-based, human, 86K library. H69AR lung tumor viability, ATP luminescence, 72 h; hits give low values. viability, % at 10 µM. 6% of 85,000 active. AID 598, 2007;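 active = viability at or below 40%; inactive = viability above 40%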;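 note: multidrug resistant small cell line overexpressing MRP-1 efflux transporter; 100% = mean luminescence of untreated control wells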
HUVEC inhibit: inhibitors of HUVEC proliferation, primary screen, cell-based, 384-well. CellTiter-Glo luminescence, 72 h; hits give low values. viability, % at 10 µM (by protocol). 1.1% of 86,000 active;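 active = viability at or below 30%; inactive = viability above 30%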;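 note: 100% = median luminescence of DMSO-only cell control wells on each plate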
HCT116 PTEN-null: growth suppression of PTEN-null HCT116, primary screen, cell-based, CellTiter-Glo; HCT116 PTEN-null viability, 60 h; hits give low values; viability, % at 10 µM; 1.2% of 140,000 active; AID 827, 2007;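 active = viability at or below a set limit, 4 SD under the median of all tested compounds, cut at about 3.7% in these data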;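 note: PTEN knockout HCT116 line with beta catenin targeted HCT116 as companion control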
Fibroblast inh: antiproliferative effect on LL 47 fibroblasts – human, LL 47 cells, CellTiter-Glo luminescence, primary screen; 1.1% of 85,000 active; viability, % at 10 µM; LL 47 human lung fibroblast viability, ATP luminescence; hits give low values;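 active = viability at or below 50% in the single dose screen; inactive = viability above 50%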;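 note: compound exposure lasted 72 h before the ATP readout; 100% = median luminescence of untreated cell-only wells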
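Test system: LL 47 human lung fibroblasts / Incubation: 72 h compound exposure at 37 °C after overnight plating / Technique: luminescent ATP detection, CellTiter-Glo / Compound dosing: 0.1% DMSO in all compound wells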
The depositor's hits bear a star; nt = not tested or not shown.

SMILES | HCT116 bCat-KO | H69AR growth 86K | HUVEC inhibit | HCT116 PTEN-null | Fibroblast inh
c1ccc(-c2nc(NCc3cccnc3)c3oc4ccccc4c3n2)cc1 | 57.8 | 37.8* | 66.8 | 52.3 | 87.4
COc1ccc(C2Oc3ccccc3C3=C2C(c2cccs2)n2ncnc2N3)cc1 (stereo not drawn) | 40.3 | 18.1* | 58.1 | 22.4 | 46.0*
N#Cc1nc(N2CCCC2)nc(N2CCCC2)n1 | 11.1 | 85.2 | 89.4 | 15.9 | 76.6
O=C(OCn1ncc(Br)c(Br)c1=O)c1ccccc1Cl | 1.5* | 1.2* | 2.6* | 2.0* | 2.7*
Cc1ccccc1NC1=C(Cl)C(=O)OC1OC(=O)c1ccco1 (stereo not drawn) | 72.4 | 9.9* | 76.0 | 74.0 | 101.4
Cc1nc2nc(C)c(CCC(=O)O)c(C)n2n1 | 109.3 | 95.9 | 97.9 | 101.9 | 104.4
CC(=O)CS(=O)(=O)c1ccc(Oc2ccc(S(=O)(=O)CC(C)=O)cc2)cc1 | 93.2 | 85.6 | 103.8 | 93.3 | 99.2
O=C(Nc1ccc2nc(-c3cccnc3)[nH]c2c1)C1CCCCC1 | 96.0 | 25.3* | 74.6 | 93.7 | 103.1
O=C(N/N=C/c1ccc(-c2cccc(C(F)(F)F)c2)o1)c1ccccc1O | 10.1 | nt | nt | 3.1* | nt
O=S(=O)(Nc1ccc(-c2csc(-c3ccccc3)n2)cc1)c1ccc(F)cc1 | 85.2 | nt | nt | 84.8 | nt
O=c1cc(Nc2ccc3c(c2)OCCO3)[nH]c(=O)n1-c1ccc(Br)cc1 | 27.5 | 37.4* | 82.6 | 46.5 | 94.9
CCOc1cc(-c2nc3ccccn3c2NCC2CCCO2)ccc1O (stereo not drawn) | 71.7 | 27.6* | 69.6 | 72.4 | 97.7
CC(C)(C)n1cnc2cc(NS(=O)(=O)c3ccccc3)ccc21 | 85.9 | 98.0 | 99.7 | 89.8 | 39.3*
O=C(COC(=O)[C@@H]1CC(O)CN1S(=O)(=O)c1ccccc1[N+](=O)[O-])Nc1ccc2ccccc2c1 (stereo partly drawn) | 92.4 | nt | nt | 102.9 | nt
COc1cccc(NC(=O)CCC(=O)Nc2cccc(OC)c2)c1 | 94.0 | nt | nt | 90.1 | nt
Cc1noc(/C=C/c2ccco2)c1S(=O)(=O)N1CCC(C(=O)N(C)Cc2ccccc2)CC1 | 73.6 | 71.4 | 93.9 | 68.1 | 98.3
COc1ccc(-c2cc(C(F)(F)F)nc(SCCC(=O)N3CCOCC3)n2)cc1 | 89.6 | 38.5* | 104.3 | 90.5 | nt
CCOC(=O)c1c(CN2CCCCC2)n(C)c2cc(Br)c(O)cc12 | 64.3 | 80.9 | 102.6 | 74.1 | 95.2
COc1ccc(-c2nnc(CSc3nc4ccccc4c(=O)n3C)o2)cc1OC | 70.9 | 59.7 | 80.9 | 72.9 | 94.7
Cc1c(NC(=O)c2cccnc2C(=O)O)cccc1C(=O)O | 93.1 | nt | nt | 91.1 | nt
O=C(Nc1ccccc1[N+](=O)[O-])c1nc[nH]c1C(=O)NCCO | 97.5 | nt | nt | 96.3 | nt
CCCC(=O)Nc1nc2ccc(NC(=O)c3ccc(Br)o3)cc2s1 | 71.6 | 90.2 | 58.7 | 72.9 | 91.1
COc1ccc(C2=Nn3c(nnc3-c3cccnc3)SC2)cc1OC | nt | 84.7 | 70.6 | nt | 44.8*
COc1ccc(N(C(=O)c2ccccc2C)S(=O)(=O)c2cccs2)cc1 | 13.1 | nt | nt | 14.1 | nt
COc1ccccc1CNC(=O)C1CCN(Cc2nc(-c3ccc(Cl)cc3)oc2C)CC1 | nt | 66.4 | 42.2 | nt | 102.9
SMILES | HCT116 bCat-KO | H69AR growth 86K | HUVEC inhibit | HCT116 PTEN-null | Fibroblast inh
CCC(=O)N1CCN(c2ccccc2NC(=O)COc2cc(C)ccc2C(C)C)CC1 | 8.4 | 35.6* | 52.6 | 4.0 | 90.2
CCOC(=O)c1ccc2nc(NC(=O)c3cccs3)sc2c1 | 74.1 | 37.9* | 75.2 | 69.1 | 88.1
O=c1c2c3c(sc2n2c(=S)[nH]nc2n1Cc1ccccc1)CN(Cc1ccccc1)CC3 | nt | 81.6 | 84.1 | nt | 97.0
NCCCCC(NC(=O)C1CCCN1C(=O)C1CSSCC(N)C(=O)NC(Cc2ccc(O)cc2)C(=O)NC(Cc2ccccc2)C(=O)NC(CCC(N)=O)C(=O)NC(CC(N)=O)C(=O)N1)C(=O)NCC(N)=O (stereo not drawn) | 94.9 | nt | nt | 90.7 | nt
O=C(NC(Nc1nc2ccc([N+](=O)[O-])cc2s1)(C(F)(F)F)C(F)(F)F)c1ccccc1Cl | 1.7* | nt | nt | 1.4* | nt
COC(=O)c1cccc(NC(=O)CN2CCN(c3ccc(OC)cc3)CC2)c1 | 100.8 | 90.5 | 99.4 | 97.8 | 98.5
CC12CCC(C(=O)Nc3cc(Cl)ccc3Cl)(C(Br)C1=O)C2(C)C (stereo not drawn) | 90.7 | nt | nt | 87.6 | nt
CC(C)(C)NC(=O)c1ccc2nsnc2c1 | 103.8 | nt | nt | 94.3 | nt
COc1cc(-c2nnc3sc(-c4ccncc4)nn23)cc(OC)c1OC | nt | 60.8 | 74.2 | nt | 99.1
COC(=O)CN1C(=O)C(O)(CC(=O)c2ccccc2)c2ccccc21 (stereo not drawn) | 98.2 | 96.2 | 84.8 | 102.2 | 101.0
C=CCN1C(c2ccc(OCC)cc2)=CS/C1=C(\C#N)c1nnc2n1CCCCC2 | 60.2 | 33.5* | 68.2 | 66.2 | 99.5
O=C(Nc1nc(-c2ccccc2)cs1)c1ccccc1NS(=O)(=O)c1ccc(F)cc1 | 4.4* | nt | nt | 4.9 | nt
CCOC(=O)c1cnc(SCc2nc(N)nc(Nc3ccc(C)cc3)n2)nc1N | 43.4 | 35.2* | 96.8 | 41.4 | 75.9
Cn1c(-c2ccc3c(c2)OCO3)cnc1NCc1ccccc1 | 74.6 | 23.9* | 64.6 | 78.7 | 87.0
CC1CN(c2nc3c(c(=O)n(Cc4ccc(Cl)c(Cl)c4)c(=O)n3C)n2C)CC(C)O1 (stereo not drawn) | 62.8 | 95.5 | 90.0 | 57.2 | 88.1
CC(=O)Nc1ccc(NC(=O)C(Cc2ccccc2)NC(=O)C2CCCCC2)cc1 (stereo not drawn) | 92.7 | nt | nt | 92.3 | nt
Cc1ccc(N2C(=N)/C(=C3/Nc4ccccc4S3)C(c3ccccc3)C2=O)cc1 (stereo not drawn) | 2.8* | nt | nt | 1.8* | nt
COc1ccc(CCNC(=O)c2ccc3c(=O)n(Cc4ccco4)c(=S)[nH]c3c2)cc1OC | 91.7 | 10.6* | 40.8 | 78.0 | 100.6
COc1ccc(CCNC(=O)COC(=O)c2ccco2)cc1OC | 99.3 | 103.2 | 110.0 | 99.6 | 101.4
CCOCC(=O)Nc1cccc(C(=O)OCC)c1 | 97.3 | 20.8* | 97.1 | 95.0 | 104.8
O=C(Nc1cc([N+](=O)[O-])ccc1Cl)C(Sc1ccccc1)c1ccccc1 (stereo not drawn) | 82.4 | nt | nt | 70.9 | nt
COc1ccc(N2CCN(S(=O)(=O)c3ccc(OC)cc3)CC2)cc1 | 92.0 | 96.6 | 97.7 | 84.5 | 94.8
CCCCCn1c(=N)n(CC(O)COc2ccccc2OC)c2ccccc21 (stereo not drawn) | 2.6* | nt | nt | 4.1 | nt
Cc1cc2c(cc1C)CSC(c1ccc(O)cc1)SC2 | 91.0 | 87.0 | 99.2 | 88.5 | 103.6
COc1ccc(Oc2ccc3c(C(F)(F)F)cc(C(F)(F)F)nc3n2)cc1 | 93.5 | nt | nt | 78.2 | nt
O=C(c1nc2nc(-c3cccs3)cc(C(F)(F)F)n2n1)N1CCN(Cc2ccccc2)CC1 | 79.3 | 84.8 | 106.8 | 73.0 | 103.9
Cc1nn(-c2ccccc2)c(C)c1/C=N/NC(=O)CSc1nc2ccccc2c(=O)n1-c1ccc(Br)cc1 | 1.1* | nt | nt | 1.1* | nt
COc1cccc(OC)c1C(=O)Oc1ccc2c(c1)O/C(=C\c1ccncc1)C2=O | 58.9 | nt | nt | 55.7 | nt
Cc1nc([N+](=O)[O-])nn1C12CC3CC(CC(Cl)(C3)C1)C2 | 89.5 | nt | nt | 98.0 | nt
